Data: ChEMBL document CHEMBL1147862, “Studies on synthesis and pharmacological activities of 3,6-disubstituted-1,2,4-triazolo[3,4-b]-1,3,4-thiadiazoles and their dihydro analogues” (2007)

Legend:
Type in all cases: functional
Candida albicans [1] = assay: Antifungal activity against Candida albicans at 30 ug/ml by paper disc method; conditions: read-out: IZ
Aspergillus niger [2] = assay: Antifungal activity against Aspergillus niger at 10 ug/ml by paper disc method; conditions: read-out: IZ
Mus musculus [3] = assay: Analgesic activity in Swiss mouse assessed as increase in reaction time at 20 mg/kg, po after 30 mins by Eddy's hot plate technique
Outline: (§1)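 Swiss mice of either sex, 25–35 g, placed one at a time on a hot plate held at 55 °C. End point is paw licking or jumping, whichever comes first, with a 15 s cut-off to avoid paw injury. Reaction time is recorded and reported as percent increase in reaction time.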

Candida albicans [4] = assay: Antifungal activity against Candida albicans at 10 ug/ml by paper disc method; conditions: read-out: IZ
Pseudomonas aeruginosa [5] = assay: Antibacterial activity against Pseudomonas aeruginosa at 30 ug/ml by agar plate diffusion technique; conditions: read-out: IZ
Pseudomonas aeruginosa [6] = assay: Antibacterial activity against Pseudomonas aeruginosa at 10 ug/ml by agar plate diffusion technique; conditions: read-out: IZ
Staphylococcus aureus [7] = assay: Antibacterial activity against Staphylococcus aureus at 10 ug/ml by agar plate diffusion technique; conditions: read-out: IZ
Staphylococcus aureus [8] = assay: Antibacterial activity against Staphylococcus aureus at 30 ug/ml by agar plate diffusion technique; conditions: read-out: IZ
Rattus norvegicus [9] = assay: Antiinflammatory activity in Wistar Albino rat assessed as inhibition of carrageenan-induced paw oedema at 20 mg/kg after 2 hrs relative to control
Outline: (§2)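 Wistar albino rats, 150–200 g, six per group, dosed orally with a 20 mg/kg suspension; control gets 0.1 ml 1% gum acacia. After 30 min, 0.1 ml 1% carrageenan in saline is injected subplantar into the right hind paw. Paw volume is read by plethysmograph at 0–4 h. Inhibition = 100(1 − Vtest/Vcontrol) on mean volume increase.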

Staphylococcus aureus [10] = assay: Antibacterial activity against Staphylococcus aureus at 20 ug/ml by agar plate diffusion technique; conditions: read-out: IZ
Candida albicans [11] = assay: Antifungal activity against Candida albicans at 20 ug/ml by paper disc method; conditions: read-out: IZ
Escherichia coli [12] = assay: Antibacterial activity against Escherichia coli at 10 ug/ml by agar plate diffusion technique; conditions: read-out: IZ
Mus musculus [13] = assay: Analgesic activity in Swiss mouse assessed as increase in reaction time at 20 mg/kg, po after 60 mins by Eddy's hot plate technique; outline: as §1
Mus musculus [14] = assay: Analgesic activity in Swiss mouse assessed as increase in reaction time at 20 mg/kg, po after 90 mins by Eddy's hot plate technique; outline: as §1
Escherichia coli [15] = assay: Antibacterial activity against Escherichia coli at 20 ug/ml by agar plate diffusion technique; conditions: read-out: IZ
Aspergillus niger [16] = assay: Antifungal activity against Aspergillus niger at 20 ug/ml by paper disc method; conditions: read-out: IZ
Rattus norvegicus [17] = assay: Antiinflammatory activity in Wistar Albino rat assessed as inhibition of carrageenan-induced paw oedema at 20 mg/kg after 3 hrs relative to control; outline: as §2
Bacillus subtilis [18] = assay: Antibacterial activity against Bacillus subtilis at 30 ug/ml by agar plate diffusion technique; conditions: read-out: IZ
Aspergillus niger [19] = assay: Antifungal activity against Aspergillus niger at 30 ug/ml by paper disc method; conditions: read-out: IZ
Bacillus subtilis [20] = assay: Antibacterial activity against Bacillus subtilis at 10 ug/ml by agar plate diffusion technique; conditions: read-out: IZ
Rattus norvegicus [21] = assay: Antiinflammatory activity in Wistar Albino rat assessed as inhibition of carrageenan-induced paw oedema at 20 mg/kg after 4 hrs relative to control; outline: as §2
Pseudomonas aeruginosa [22] = assay: Antibacterial activity against Pseudomonas aeruginosa at 20 ug/ml by agar plate diffusion technique; conditions: read-out: IZ
Bacillus subtilis [23] = assay: Antibacterial activity against Bacillus subtilis at 20 ug/ml by agar plate diffusion technique; conditions: read-out: IZ
Escherichia coli [24] = assay: Antibacterial activity against Escherichia coli at 30 ug/ml by agar plate diffusion technique; conditions: read-out: IZ
Rattus norvegicus [25] = assay: Antiinflammatory activity in Wistar Albino rat assessed as inhibition of carrageenan-induced paw oedema at 20 mg/kg after 1 hr relative to control; outline: as §2

Compound | zone of inhibition at 30 µg/mL (Candida albicans [1]) [mm] | zone of inhibition at 10 µg/mL (Aspergillus niger [2]) [mm] | Activity (Mus musculus [3]) [%] | zone of inhibition at 10 µg/mL (Candida albicans [4]) [mm] | zone of inhibition at 30 µg/mL (Pseudomonas aeruginosa [5]) [mm] | zone of inhibition at 10 µg/mL (Pseudomonas aeruginosa [6]) [mm] | zone of inhibition at 10 µg/mL (Staphylococcus aureus [7]) [mm] | zone of inhibition at 30 µg/mL (Staphylococcus aureus [8]) [mm] | inhibition in vivo at 20 mg/kg (Rattus norvegicus [9]) [%] | zone of inhibition at 20 µg/mL (Staphylococcus aureus [10]) [mm] | zone of inhibition at 20 µg/mL (Candida albicans [11]) [mm] | zone of inhibition at 10 µg/mL (Escherichia coli [12]) [mm] | Activity (Mus musculus [13]) [%] | Activity (Mus musculus [14]) [%] | zone of inhibition at 20 µg/mL (Escherichia coli [15]) [mm] | zone of inhibition at 20 µg/mL (Aspergillus niger [16]) [mm] | inhibition in vivo at 20 mg/kg (Rattus norvegicus [17]) [%] | zone of inhibition at 30 µg/mL (Bacillus subtilis [18]) [mm] | zone of inhibition at 30 µg/mL (Aspergillus niger [19]) [mm] | zone of inhibition at 10 µg/mL (Bacillus subtilis [20]) [mm] | also measured
COc1ccc(Cl)c(-c2nnc3sc(-c4ccnc(Cl)c4)nn23)c1 | 19.3 | 6.64 | 7.14 | 7.14 | 19.1 | 7.02 | 6.98 | 18.6 | 20.1 | 13.7 | 13.7 | 6.39 | 17.45 | 23 | 12.2 | 11.8 | 23.5 | 18.6 | 18.4 | 7.12 | inhibition in vivo at 20 mg/kg (Rattus norvegicus [21]): 27.2%; zone of inhibition at 20 µg/mL (Pseudomonas aeruginosa [22]): 12.5 mm; zone of inhibition at 20 µg/mL (Bacillus subtilis [23]): 13.8 mm; zone of inhibition at 30 µg/mL (Escherichia coli [24]): 19.2 mm; inhibition in vivo at 20 mg/kg (Rattus norvegicus [25]): 14.4%
COc1ccc(Cc2nnc3n2NC(c2cccn2C)S3)cc1OC (stereo not given) | 12.1 | 4.35 | 5.62 | 4.18 | 11.4 | 4.12 | 3.74 | 10.6 | 15.8 | 5.92 | 7.1 | 3.95 | 10.24 | 19.24 | 6.71 | 7.9 | 18.4 | 9.12 | 12.6 | 3.3 | inhibition in vivo at 20 mg/kg (Rattus norvegicus [21]): 19.9%; zone of inhibition at 20 µg/mL (Pseudomonas aeruginosa [22]): 7.48 mm; zone of inhibition at 20 µg/mL (Bacillus subtilis [23]): 6.3 mm; zone of inhibition at 30 µg/mL (Escherichia coli [24]): 10.2 mm; inhibition in vivo at 20 mg/kg (Rattus norvegicus [25]): 13.4%
COc1ccc2[nH]cc(Cc3nn4c(-c5ccoc5C)nnc4s3)c2c1 | 13.5 | 5.06 | 13.84 | 5.62 | 14.5 | 5.36 | 4.85 | 13.3 | 20.1 | 9.1 | 10.8 | 5.16 | 24.76 | 31.86 | 9.35 | 9.8 | 26.1 | 14.2 | 13.1 | 5.82 | inhibition in vivo at 20 mg/kg (Rattus norvegicus [21]): 30.8%; zone of inhibition at 20 µg/mL (Pseudomonas aeruginosa [22]): 9.62 mm; zone of inhibition at 20 µg/mL (Bacillus subtilis [23]): 9.61 mm; zone of inhibition at 30 µg/mL (Escherichia coli [24]): 14.2 mm; inhibition in vivo at 20 mg/kg (Rattus norvegicus [25]): 16%
Cc1occc1-c1nnc2n1NC(c1cccn1C)S2 (stereo not given) | 13.2 | 4.93 | 7.55 | 4.5 | 13.2 | 4.36 | 4.42 | 11.2 | 18.9 | 6.23 | 8.06 | 4.11 | 16.8 | 21.96 | 7.19 | 8.08 | 21.5 | 11.4 | 13.7 | 4.52 | inhibition in vivo at 20 mg/kg (Rattus norvegicus [21]): 22.4%; zone of inhibition at 20 µg/mL (Pseudomonas aeruginosa [22]): 7.9 mm; zone of inhibition at 20 µg/mL (Bacillus subtilis [23]): 7.48 mm; zone of inhibition at 30 µg/mL (Escherichia coli [24]): 12.1 mm; inhibition in vivo at 20 mg/kg (Rattus norvegicus [25]): 14.6%
COc1ccc(Cl)c(-c2nnc3sc(Cc4c(C)[nH]c5ccc(OC)cc45)nn23)c1 | 11.7 | 4.56 | 19.48 | 4.35 | 12.4 | 4.15 | 4.17 | 12.1 | 20 | 8.12 | 8.72 | 4.26 | 28.54 | 35.24 | 7.28 | 8.24 | 26.1 | 11.9 | 12.3 | 4.12 | inhibition in vivo at 20 mg/kg (Rattus norvegicus [21]): 32.7%; zone of inhibition at 20 µg/mL (Pseudomonas aeruginosa [22]): 7.92 mm; zone of inhibition at 20 µg/mL (Bacillus subtilis [23]): 7.18 mm; zone of inhibition at 30 µg/mL (Escherichia coli [24]): 12.3 mm; inhibition in vivo at 20 mg/kg (Rattus norvegicus [25]): 11.3%
COc1ccc(Cl)c(-c2nnc3sc(-c4ccnc5ccccc45)nn23)c1 | 18 | 6.4 | 7.69 | 6.48 | 18.7 | 7.82 | 7.21 | 18.1 | 14.3 | 13.2 | 13.9 | 8.28 | 17.24 | 23.84 | 14.5 | 12.8 | 18.6 | 18.8 | 19.1 | 7.68 | inhibition in vivo at 20 mg/kg (Rattus norvegicus [21]): 20.9%; zone of inhibition at 20 µg/mL (Pseudomonas aeruginosa [22]): 13.3 mm; zone of inhibition at 20 µg/mL (Bacillus subtilis [23]): 13.1 mm; zone of inhibition at 30 µg/mL (Escherichia coli [24]): 18.8 mm; inhibition in vivo at 20 mg/kg (Rattus norvegicus [25]): 11.1%
